In one data set the test system is Enterococcus faecalis. Kind of data set: Antibiotic activity against vancomycin-resistant Enterococcus faecalis ATCC 51299 assessed as inhibition of bacterial growth incubated for 16 hrs in presence of 0.002% polysorbate 80. It is filed as functional.
The test system of a further data set is HeLa. Briefly: Cytotoxicity against human HeLa cells at 50 uM by promega cytotox-glo assay. The data set is classed as toxicity, cell-based. The essentials:
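HeLa cells were exposed to compound at concentrations up to 50 μM. Cytotoxicity was read with the Cytotox-Glo luminescent assay.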

Data set [1] is described as follows: Solubility in PBS buffer at pH 7.4 at 0.5 mg/ml by HPLC analysis. The data set is classed as physicochemical.
Data set [2] in a line: Hemolytic activity in human Red blood cell assessed as hemolysis at 100 microg/ml in presence of 0.002% polysorbate 80 relative to control. It is filed as toxicity, cell-based, Erythrocyte. The conditions noted are these: red blood cells (erythrocytes), at 100 µg/mL, read-out: Activity. The essentials:
(§1)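 Human red blood cells were tested with and without 0.002% polysorbate 80. Triton X-100 served as the 100% lysis control and water (vehicle) as the 0% lysis control. 1.25 μM melittin was an added positive control.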

The next data set deals with Bacillus subtilis. Kind of data set: Antibiotic activity against Bacillus subtilis ATCC 6051 assessed as inhibition of bacterial growth incubated for 16 hrs in presence of 0.002% polysorbate 80. The data set is classed as functional. The essentials: (§2)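 Broth microdilution in media containing 0.002% polysorbate 80. Overnight cultures were grown at 37 °C with shaking in Mueller-Hinton broth. Inoculum was set from background-corrected OD600 to about 5 × 10^5 CFU/mL final. 2-fold dilutions gave final 8 to 0.0078 μg/mL from a DMSO stock. Plates were incubated 16 h at 37 °C and OD600 was read. MIC is the lowest concentration with no growth. Run in quadruplicate technical replicates.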

For data set [3], the system named is Staphylococcus aureus. Kind of data set: Antibiotic activity against methicillin-resistant Staphylococcus aureus ATCC 700698 assessed as inhibition of bacterial growth incubated for 16 hrs in presence of 0.002% polysorbate 80. It is filed as functional. An outline of the steps:
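Overnight culture from glycerol stock in brain heart infusion broth at 37 °C with shaking; all media contain 0.002% polysorbate 80. DMSO stock (1 mg/mL) diluted in medium; 2-fold series, final 8–0.0078 μg/mL; inoculum ~5 × 10^5 CFU/mL (OD600-normalised).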

Another data set deals with Erythrocyte. Kind of data set: Hemolytic activity in human Red blood cell at 25 microg/ml in absence of polysorbate 80. The data set is classed as toxicity, cell-based. The conditions noted are these: dose 25 µg/ml. An outline of the steps: as §1
Data set [4] has as its system Staphylococcus epidermidis. Kind of data set: Antibiotic activity against Staphylococcus epidermidis ATCC 14990 assessed as inhibition of bacterial growth incubated for 16 hrs in presence of 0.002% polysorbate 80. It is filed as functional. The essentials:
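Broth microdilution in media containing 0.002% polysorbate 80. Overnight cultures were grown at 37 °C with shaking in Mueller-Hinton broth. Inoculum was set from background-corrected OD600 to about 5 × 10^5 CFU/mL final. Plates were incubated 16 h at 37 °C and OD600 was read. MIC is the lowest concentration with no growth. Run in quadruplicate technical replicates.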

Data set [5] deals with Staphylococcus aureus. Briefly: Antibiotic activity against methicillin-sensitive Staphylococcus aureus ATCC 29213 assessed as inhibition of bacterial growth incubated for 16 hrs in presence of 0.002% polysorbate 80. It is filed as functional. The essentials: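 Overnight culture from glycerol stock in Mueller-Hinton broth at 37 °C with shaking; all media contain 0.002% polysorbate 80. DMSO stock (1 mg/mL) diluted in medium; 2-fold series, final 8–0.0078 μg/mL; inoculum ~5 × 10^5 CFU/mL (OD600-normalised).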

A further data set deals with Escherichia coli. Briefly: Antibiotic activity against Escherichia coli ATCC 10798 assessed as inhibition of bacterial growth incubated for 16 hrs in presence of 0.002% polysorbate 80. The data set is classed as functional. An outline of the steps: as §2

SMILES strings stand for the structures. Bridge positions count the residues as written; N and C are the ends. Square brackets hold non-standard residues; d marks the D form. Side chains are listed from the residue outwards. Peptide text beside a SMILES is read from it. I, II: the chains in the order shown. * marks the point of attachment. Ser(O-(NMe-dPhe-Ile)) = CC[C@H](C)[C@H](NC(=O)[C@@H](Cc1ccccc1)NC)C(=O)OC[C@H](N)C(=O)*; d(aIle) = CC[C@H](C)[C@@H](N)C(=O)O; dNMeF = CN[C@H](Cc1ccccc1)C(=O)O; Chg = N[C@H](C(=O)O)C1CCCCC1

One may read the MIC as the lowest concentration that inhibits growth of the organism.

Consider `CC[C@H](C)[C@H](NC(=O)[C@@H](Cc1ccccc1)NC)C(=O)OC[C@H](N)C(=O)N[C@H](CCCNC(=N)N)C(=O)N[C@@H](C(=O)N[C@H](C(=O)OC[C@H](N)C(=O)N[C@H]1C(=O)N[C@@H](C)C(=O)N[C@@H](C2CCCCC2)C(=O)N[C@@H]([C@@H](C)CC)C(=O)O[C@H]1C)[C@@H](C)CC)[C@@H](C)CC` (H-S([Ile-d(aIle)-dR-Ser(O-(NMe-dPhe-Ile))])[dT]A[Chg]I; ester 2-C), for which the values for the MIC in the data set on Enterococcus faecalis, with Bacillus subtilis and in the data set with Staphylococcus aureus [3] were 1 µg/mL, 0.125 µg/mL and 1 µg/mL, respectively. The Activity entry in the data set on HeLa was “Toxic”; in the data set on Erythrocyte it was “Non-Toxic”. Also, the solubility result in [1] is reported as “Insoluble”. Further, the hemolysis at 100 microg/ml in data set [2] is 0%.

Turning to `CC[C@H](C)[C@H](NC(=O)[C@H](NC(=O)[C@@H](CCCNC(=N)N)NC(=O)[C@@H](N)COC(=O)[C@@H](NC(=O)[C@@H](Cc1ccccc1)NC)[C@@H](C)CC)[C@@H](C)CC)C(=O)N[C@@H](CO)C(=O)N[C@H]1C(=O)N[C@@H](C)C(=O)N[C@@H](C2CCCCC2)C(=O)N[C@@H]([C@@H](C)CC)C(=O)O[C@H]1C` (H-S([Ile-dNMeF])[dR][d(aIle)]IS[dT]A[Chg]I; ester 6-C), in the data set with Enterococcus faecalis, the minimum inhibitory concentration (MIC) turned out to be 1 µg/mL. Besides, the Activity result with HeLa is on record as “Toxic”; in the data set on Erythrocyte, “Non-Toxic”. In [1], the solubility result is given as “Insoluble”. For the same molecule, in [2], the hemolysis at 100 microg/ml came out at 0%.

Turning to `CN[C@H](CC(C)C)C(=O)N[C@H]1C(=O)N[C@@H](CC(N)=O)C(=O)N[C@H]2C(=O)N[C@H]3C(=O)N[C@H](C(=O)N[C@H](C(=O)O)c4cc(O)cc(O)c4-c4cc3ccc4O)[C@H](O)c3ccc(c(Cl)c3)Oc3cc2cc(c3O[C@@H]2O[C@H](CO)[C@@H](O)[C@H](O)[C@H]2O[C@H]2C[C@](C)(N)[C@H](O)[C@H](C)O2)Oc2ccc(cc2Cl)[C@H]1O` [VANCOMYCIN], the figures for the MIC in the data set on Enterococcus faecalis and in the data set with Bacillus subtilis were over 8 µg/mL and 0.5 µg/mL, respectively.

As for `CC[C@H](C)[C@H](NC(=O)[C@@H](Cc1ccccc1)NC)C(=O)N[C@@H](CO)C(=O)N[C@H](CCCNC(=N)N)C(=O)N[C@@H](C(=O)N[C@H](C(=O)N[C@@H](CO)C(=O)N[C@H]1C(=O)N[C@@H](C)C(=O)N[C@@H](C2CCCCC2)C(=O)N[C@@H]([C@@H](C)CC)C(=O)O[C@H]1C)[C@@H](C)CC)[C@@H](C)CC`, the MIC in [4] worked out at 0.125 µg/mL. Also, in the data set with HeLa, the Activity result is reported as “Toxic”. Further, the solubility result in data set [1] was “Insoluble”.

`CC[C@H](C)[C@H](NC(=O)[C@@H](Cc1ccccc1)NC)C(=O)N[C@@H](CO)C(=O)N[C@H](CCC(N)=O)C(=O)N[C@@H](C(=O)N[C@H](C(=O)OC[C@H](N)C(=O)N[C@H]1C(=O)N[C@@H](C)C(=O)N[C@@H](C[C@H]2CNC(=N)N2)C(=O)N[C@@H]([C@@H](C)CC)C(=O)O[C@H]1C)[C@@H](C)CC)[C@@H](C)CC`: the minimal inhibitory concentration (MIC) in [4] is 0.25 µg/mL; in the data set on Enterococcus faecalis, 0.5 µg/mL; in the data set on Staphylococcus aureus [5], 0.5 µg/mL; in the data set with Bacillus subtilis, 0.062 µg/mL; in the data set on Staphylococcus aureus [3], 0.5 µg/mL; with Escherichia coli it was over 8 µg/mL.

`CC[C@H](C)[C@H](NC(=O)[C@@H](Cc1ccccc1)NC)C(=O)OC[C@H](N)C(=O)N[C@H](CCCNC(=N)N)C(=O)N[C@@H](C(=O)N[C@H](C(=O)OC[C@H](N)C(=O)N[C@H]1C(=O)N[C@@H](C)C(=O)N[C@@H](CC(C)C)C(=O)N[C@@H]([C@@H](C)CC)C(=O)O[C@H]1C)[C@@H](C)CC)[C@@H](C)CC` (H-S([Ile-d(aIle)-dR-Ser(O-(NMe-dPhe-Ile))])[dT]ALI; ester 2-C): the MIC in the data set with Bacillus subtilis is 0.016 µg/mL; in the data set on Staphylococcus aureus [3] it was 1 µg/mL.

Turning to `CC[C@H](C)[C@H](NC(=O)[C@@H](Cc1ccccc1)NC)C(=O)N[C@@H](CO)C(=O)N[C@H](CCCNC(=N)N)C(=O)N[C@@H](C(=O)N[C@H](C(=O)OC[C@H](N)C(=O)N[C@H]1C(=O)N[C@@H](C)C(=O)N[C@@H](C2CCCCC2)C(=O)N[C@@H]([C@@H](C)CC)C(=O)O[C@H]1C)[C@@H](C)CC)[C@@H](C)CC` (I: H-[dNMeF]IS[dR][d(aIle)]I / II: H-S[dT]A[Chg]I; ester I:C-II:1, II:2-II:C), the Activity result with HeLa is on record as “Toxic”; in the data set with Erythrocyte, “Non-Toxic”. Besides, in data set [1], the solubility entry was “Insoluble”. Also, in data set [2], the hemolysis at 100 microg/ml came to 0%. The minimum inhibitory concentration (MIC) with Staphylococcus aureus [5] and in the data set on Staphylococcus aureus [3] was 1 µg/mL in each case.

`CC[C@H](C)[C@H](NC(=O)[C@@H](Cc1ccccc1)NC)C(=O)N[C@@H](CO)C(=O)N[C@H](CCCNC(=N)N)C(=O)N[C@@H](C(=O)N[C@H](C(=O)OC[C@H](N)C(=O)N[C@H]1C(=O)N[C@@H](C)C(=O)N[C@@H](CC(C)C)C(=O)N[C@@H]([C@@H](C)CC)C(=O)O[C@H]1C)[C@@H](C)CC)[C@@H](C)CC` (I: H-[dNMeF]IS[dR][d(aIle)]I / II: H-S[dT]ALI; ester I:C-II:1, II:2-II:C): the MIC in data set [4] was found to be 0.016 µg/mL; in the data set with Enterococcus faecalis it was 1 µg/mL; with Staphylococcus aureus [5], 0.125 µg/mL.

Consider `CC[C@H](C)[C@H](NC(=O)[C@@H](Cc1ccccc1)NC)C(=O)N[C@@H](CO)C(=O)N[C@H](CCCNC(=N)N)C(=O)N[C@@H](C(=O)N[C@H](C(=O)N[C@@H](CO)C(=O)N[C@H]1C(=O)N[C@@H](C)C(=O)N[C@@H](CC(C)C)C(=O)N[C@@H]([C@@H](C)CC)C(=O)O[C@H]1C)[C@@H](C)CC)[C@@H](C)CC`, for which the MIC in the data set with Staphylococcus aureus [5] was 0.25 µg/mL.

On to `CC[C@H](C)[C@H](NC(=O)[C@H](NC(=O)[C@@H](CCCNC(=N)N)NC(=O)[C@@H](N)COC(=O)[C@@H](NC(=O)[C@@H](Cc1ccccc1)NC)[C@@H](C)CC)[C@@H](C)CC)C(=O)N[C@@H](CO)C(=O)N[C@H]1C(=O)N[C@@H](C)C(=O)N[C@@H](CC(C)C)C(=O)N[C@@H]([C@@H](C)CC)C(=O)O[C@H]1C` (H-S([Ile-dNMeF])[dR][d(aIle)]IS[dT]ALI; ester 6-C), for which the MIC in data set [4] was 0.031 µg/mL; with Bacillus subtilis it was 0.008 µg/mL; in the data set on Staphylococcus aureus [3], 0.5 µg/mL.

(Values after ChEMBL document CHEMBL5584273, “Investigation of Isobactin Analogues of Teixobactin” (ACS Med Chem Lett, 2024).)
